Screening data as filed in PubChem BioAssay.
Most compounds without a hit are left out; they make up all but 2.4% or so of the library.
MIN6 prolif: induces beta-cell replication in MIN6 cells. actives 0.29% (n = 330,000). AID 2380. MIN6 cells proliferation, ATPlite luminescence, 48 h; cells starved in 0.2% serum; 100% = growth in 10% serum. proliferation, % at 10 µM;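 active = compounds whose signal lies at least 3.5 SD above the mean of all wells on their plate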;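 also: 0% = DMSO-treated cells in low-serum medium and 100% = 10% serum control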
m5-HT2A agonist: agonists of mouse serotonin 5-HT2A receptor (HTR2A); P35363; CHO-K1 mHTR2A beta-arrestin complementation, luminescence; percent of 30 µM serotonin response; actives 0.66% (n = 360,000); activation, % at 7.6 µM; AID 624169;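 active = activation above a run cutoff, the mean activation of all tested compounds plus 3 SD, cut at about 14% in these data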;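 also: 0% = plate median of compound wells and 100% = 30 µM serotonin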
SR-BI HDL uptake: inhibitors of mouse SR-BI mediated HDL lipid uptake; Q61009; ldlA[mSR-BI] CHO cells, DiI-HDL uptake fluorescence, 3 h; inhibition, % at 12.5 µM; actives 0.96% (n = 320,000); AID 488896;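 active = mean replicate inhibition of at least 70% and a set share of replicates each scoring 70 or more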;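 also: 0% = median of neutral control wells and 100% = median of positive control wells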
Calb FLC: C. albicans growth modulation with fluconazole; actives 0.57% (n = 300,000); C. albicans CaCi-2 + fluconazole, Alamar Blue growth, 48 h; AID 1979; growth inhibition, % (no concentration beside the values);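 active = growth inhibition above about 58% in most replicates, limit read from the data, passing the limit was not always enough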;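 also: all wells also contain fluconazole at 8 µg/ml as a sub-toxic cotreatment; 0% = median of DMSO wells and 100% = median of geldanamycin control wells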
SR-BI DiI-HDL act: activators of SR-BI mediated HDL lipid uptake; actives 0.096% (n = 320,000); CHO ldlA[mSR-BI] cells, DiI-HDL uptake fluorescence, 3 h; 100 = double the neutral-control signal; activation, % at 12.5 µM; AID 504775;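 active = mean replicate activation of at least 60% and every replicate at or above 60%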;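 also: 0% = median plate neutral-control signal and 100% = twice that signal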
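Material: SR-BI-overexpressing, LDLR-lacking CHO cells | Dosing: Single compound concentration, delivered by pin transfer | Probe or stimulus: Labelled HDL, 10 µg/mL | Signal: Bottom-read cell fluorescence after medium removal, ex 550/em 595 nm | Schedule: 3 h, 37 °C | Evaluation: HDL uptake via cellular fluorescence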
Ins promoter up: MIN6 insulin promoter up-regulation | MIN6 insulin promoter-GFP reporter, high-content imaging; active compounds read high | actives 0.3% (n = 190,000) | AID 1625 | z-score at 5 µM;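 active = z-score above 3 at 5 µM with at least 500 cells counted in the well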
MOR ag counter: activates human mu opioid receptor in HTR2A counterscreen; shares compounds with m5-HT2A agonist; U2OS OPRM1 beta-arrestin PathHunter, luminescence; DMSO 0%, DAMGO 9.3 µM 100%; activation, % at 9.3 µM; actives 5.3% (n = 2,300);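 active = mean activation above the mean of DMSO-only wells plus 3 SD, cut at about 0.5% in these data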
Target sequence (P35372 whole entry, looked up): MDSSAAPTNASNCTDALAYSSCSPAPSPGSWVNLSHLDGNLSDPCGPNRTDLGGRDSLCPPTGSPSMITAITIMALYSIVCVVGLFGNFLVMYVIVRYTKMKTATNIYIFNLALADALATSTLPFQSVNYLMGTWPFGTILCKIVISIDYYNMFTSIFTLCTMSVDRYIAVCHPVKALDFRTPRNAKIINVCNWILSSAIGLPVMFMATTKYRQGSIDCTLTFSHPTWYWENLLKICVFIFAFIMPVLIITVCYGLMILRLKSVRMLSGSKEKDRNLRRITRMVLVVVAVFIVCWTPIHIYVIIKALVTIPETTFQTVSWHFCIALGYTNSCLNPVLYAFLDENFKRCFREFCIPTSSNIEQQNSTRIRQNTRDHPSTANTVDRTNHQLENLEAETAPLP
m5-HT2A ag conf: mouse HTR2A agonism confirmed; shares compounds with m5-HT2A agonist; CHO-K1 PathHunter beta-arrestin recruitment, luminescence; DMSO 0%, 30 µM serotonin 100%; activation, % at 7.6 µM; actives 19% (n = 2,300);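 active = mean activation across triplicates above the hit threshold derived in the original primary screen, cut at about 15% in these data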
* marks the source's active call; other numbers are inactive results; ? = inconclusive; / = no result given; ! = a repeat was not active.

SMILES | MIN6 prolif | m5-HT2A agonist | SR-BI HDL uptake | Calb FLC | SR-BI DiI-HDL act | Ins promoter up | MOR ag counter | m5-HT2A ag conf
CC(C)(C)c1ccc(O)c(N=Cc2c(O)ccc3ccccc23)c1 | -6 | 6 | 113* | -4 | -113 | / | / | /
Cc1cc([N+](=O)[O-])c(Cl)cc1NC(=O)C(C)C | -3 | 1 | 9 | -4 | -9 | 0.23 | / | /
CCCCn1c(=O)c(C(=O)Nc2ncccc2C)c(O)c2ccccc21 | -5 | 0 | 11 | -4 | -11 | / | / | /
COc1ccc(-n2nnnc2C(c2cc3ccccc3o2)N2CCC(n3c(=O)[nH]c4ccccc43)CC2)cc1 (stereo unspecified) | / | 16* | / | / | / | / | / | 4
O=C(N/N=C/c1c(O)n(CCC2=CCCCC2)c(=O)[nH]c1=O)c1ccccc1 | 0 | -1 | 38 | 26 | -38 | 0.23 | / | /
C[C@@]12CC[C@@H](c3cc4c(cc3C1)OCO4)N2c1ccccc1 | / | 4 | / | / | / | / | / | /
CCCCCCCSc1cc(OC)c(CCN(C)C)cc1OC | -5 | 34* | -29 | 38 | 29 | -0.88 | 0 | 17*
CC[C@@H]1C(=O)OC[C@@H]1Cc1cncn1C | / | -3 | -15 | / | 15 | / | / | /
CC[C@@H]1C(=O)OC[C@@H]1Cc1cncn1C | 0 | 18*! | -11 | / | 18 | 0.16 | 0 | 4
NNC(N)=O | -1 | 3 | 6 | / | -6 | / | / | /
N#CC12CNCC1CN=N2 (stereo unspecified) | / | 22* | -4 | -2 | 4 | 0.1 | 0 | 3
NC1CCc2cc(O)c(O)cc2C1 (stereo unspecified) | -7 | 58* | -17 | / | 17 | / | 0 | 153*
Cc1ccc(-c2cc(-c3ccc(C)cc3)[n+](-c3ccc(C(=O)O)cc3)c(-c3ccc(C)cc3)c2)cc1 | -4 | 5 | -13 | -22 | 13 | / | / | /
COc1ccc(CNC(C)Cc2cccs2)cc1 (stereo unspecified) | 1 | -1 | 6 | 13 | -6 | -0.73 | / | /
CC(N)Cc1c[nH]c2ccc(OCc3cccs3)cc12 (stereo unspecified) | -4 | 22* | -3 | / | 3 | / | -1 | 8
COc1cc2c(cc1OC)C1[C@H]3C(=CC[C@H]1OC2O)CCN3C (stereo partly specified) | -3 | -12 | -29 | / | 29 | / | / | /
O=P(/C=C1\OCc2ccccc21)(Oc1ccccc1)Oc1ccccc1 | / | -4 | / | / | / | / | / | /
CC(N)Cc1c[nH]c2ccc(O)cc12 (stereo unspecified) | / | 49* | -9 | / | 9 | / | -1 | 32*
O=C(Oc1c(Cl)cc(Cl)c2ccccc12)N1CCCCC1 | 1 | 15* | 20 | -15 | -20 | / | 0 | 6
COc1cc(CCN)ccc1O | 0 | 5 | -23 | / | 23 | / | / | /
Clc1cccc(N2CCNCC2)n1 | -3 | 39* | 10 | 3 | -10 | -0.98 | -1 | 24*
CC(=O)OC1CC2OC3C=C(C)CCC3(C)C1(C)C21CO1 (stereo unspecified) | / | 3 | / | / | / | / | / | /
O=[N+]([O-])c1ccc(N2CCNCC2)c(Cl)c1 | -3 | -3 | 78* | 1 | -78 | 0.27 | / | /
Cc1nc2c(=O)n(C)c(=O)nc-2n(C)n1 | -4 | 10 | -22 | 19 | 22 | ? | / | /
CC(=O)OC1=CC[C@H]2[C@@H]3CC[C@H]4C[C@H](OC(C)=O)[C@@H](OC(C)=O)C[C@]4(C)[C@H]3CC[C@]12C | 0 | 0 | 10 | / | -10 | / | / | /
SMILES | MIN6 prolif | m5-HT2A agonist | SR-BI HDL uptake | Calb FLC | SR-BI DiI-HDL act | Ins promoter up | MOR ag counter | m5-HT2A ag conf
O=C(N/N=C/c1c(O)n(-c2ccccc2)c(=S)[nH]c1=O)c1ccccc1 | -1 | 2 | 61 | 13 | -61 | -0.27 | / | /
O=C1C=CC(=O)C=C1 | -6 | 35* | 1 | / | -1 | / | 0.9* | 3
CC(=O)N1CCC(N2CCCC(C(=O)c3cccc(Cl)c3)C2)CC1 (stereo unspecified) | -2 | 36* | -19 | -11 | 19 | -0.53 | 0 | 86*
CCOC(=O)c1cnc(SCc2ccc(Cl)c(Cl)c2)nc1N1CC1 | / | 3 | 25 | / | -25 | / | / | /
COc1ccc(C(c2nnnn2-c2ccc(OC)cc2)N2CCC(n3c(=O)[nH]c4ccccc43)CC2)cc1 (stereo unspecified) | / | 1 | / | / | / | / | / | /
O=P(Nc1ccccc1)(Nc1ccccc1)Oc1cccc(Cl)c1 | -5 | 1 | -6 | -9 | 6 | 0.41 | / | /
CCCCCCC(C)(C)c1ccc([C@@H]2C[C@H](O)CC[C@H]2CCCO)c(O)c1 | -8 | 29* | -3 | / | 3 | / | 0.8* | 23*
CC[C@H](C)[C@@H]1NC(=O)[C@@H](CC(C)C)NC(=O)[C@H](C(C)C)NC(=O)[C@H]2CSSC[C@H](NC1=O)C(=O)N2 | / | 57* | / | / | / | / | 1.7* | 41*
CN1CC=C(/C=C/c2ccc(-c3ccccc3)cc2)CC1 | -5 | / | / | -15 | / | / | / | /
CN(Cc1cccc(-c2ccncc2)c1)C(=O)Oc1ccccc1Cc1ccccc1 | / | -1 | / | / | / | / | / | /
COc1cc(CC(C)N)c(OC)cc1I (stereo unspecified) | -4 | 70* | -7 | -13 | 7 | / | 0 | 39*
